From ChEMBL document CHEMBL4138128, “Structural design, synthesis and pharmacological evaluation of thiazoles against Trypanosoma cruzi” (Eur J Med Chem, 2017)
The source made the active and inactive calls. No cut-off for these calls is given here.

What was measured:
[1] = test system: Trypanosoma cruzi; experiment: Antitrypanosomal activity against bloodstream trypomastigote stage of Trypanosoma cruzi Y infected in monkey LLC-MK2 cells assessed as reduction in parasite motility measured after 24 hrs by neubauer chamber method; format: functional, organism-based; settings: LLC-MK2, 24 h
Procedure, shortened: (§1)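 Y strain trypomastigotes from LLC-MK2 supernatants, 4x10^5/well, incubated 24 h at 37°C, 5% CO2 with five concentrations; viable parasites counted by motility in Neubauer chamber. Inhibition versus untreated cultures; IC50 by non-linear regression; benznidazole reference.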

[2] = Cytotoxicity against mouse J774 cells assessed as reduction in cell viability after 72 hrs by alamar blue assay; format: cell-based
Procedure, shortened: (§2)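 H9c2 or J774 cells (1 x 10^4/well) in DMEM/10% FBS preincubated 24 h, then exposed 72 h to six concentrations (0.41 to 100 µM) in triplicate, DMSO under 1%. Viability by AlamarBlue, read after 6 h at 570/600 nm; CC50 from three independent experiments; gentian violet positive control.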

[3] = Cytotoxicity against rat H9c2 cells assessed as reduction in cell viability after 72 hrs by alamar blue assay; format: cell-based; procedure, shortened: as §2
[4] = biological target: Cruzipain (Trypanosoma cruzi) (UniProt P25779); experiment: Inhibition of recombinant Trypanosoma cruzi cruzain at 10 uM preincubated for 10 mins followed by Z-FR-AMC substrate addition measured for 5 mins at 12 secs time interval by […] relative to control
Sequence of Cruzipain (Trypanosoma cruzi) (P25779 123-467 limits assumed): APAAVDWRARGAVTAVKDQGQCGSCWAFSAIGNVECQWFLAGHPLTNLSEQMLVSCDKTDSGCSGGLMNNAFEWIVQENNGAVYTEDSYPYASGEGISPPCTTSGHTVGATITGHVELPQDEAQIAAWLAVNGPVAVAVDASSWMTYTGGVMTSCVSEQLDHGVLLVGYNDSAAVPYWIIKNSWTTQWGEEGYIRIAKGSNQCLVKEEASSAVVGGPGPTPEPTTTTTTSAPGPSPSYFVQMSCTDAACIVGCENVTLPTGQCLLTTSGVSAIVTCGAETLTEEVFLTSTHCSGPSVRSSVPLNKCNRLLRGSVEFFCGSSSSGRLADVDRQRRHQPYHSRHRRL
Procedure, shortened: (§3)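 Cruzain 0.5 nM in 0.1 M sodium acetate pH 5.5, 1 mM beta-mercaptoethanol, 0.01% Triton X-100, 25 °C; 10 min preincubation, then Z-FR-AMC 2.5 µM (Km 1 µM). Fluorescence (ex 340, em 440) read continuously 5 min; initial rates versus DMSO control. Screens at 10 µM, two independent runs in triplicate; IC50 from at least seven concentrations, four-parameter fit, at least two curves.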

[5] = Solubility of the compound in pH 5.5 sodium acetate buffer at 10 uM; settings: pH 5.5, 10 µM
[6] = biological target: Cruzipain (Trypanosoma cruzi, UniProt P25779); experiment: Inhibition of recombinant Trypanosoma cruzi cruzain preincubated for 10 mins followed by Z-FR-AMC substrate addition measured for 5 mins at 12 secs time interval by […] relative to control; procedure, shortened: as §3
Sequence of Cruzipain (P25779 whole entry): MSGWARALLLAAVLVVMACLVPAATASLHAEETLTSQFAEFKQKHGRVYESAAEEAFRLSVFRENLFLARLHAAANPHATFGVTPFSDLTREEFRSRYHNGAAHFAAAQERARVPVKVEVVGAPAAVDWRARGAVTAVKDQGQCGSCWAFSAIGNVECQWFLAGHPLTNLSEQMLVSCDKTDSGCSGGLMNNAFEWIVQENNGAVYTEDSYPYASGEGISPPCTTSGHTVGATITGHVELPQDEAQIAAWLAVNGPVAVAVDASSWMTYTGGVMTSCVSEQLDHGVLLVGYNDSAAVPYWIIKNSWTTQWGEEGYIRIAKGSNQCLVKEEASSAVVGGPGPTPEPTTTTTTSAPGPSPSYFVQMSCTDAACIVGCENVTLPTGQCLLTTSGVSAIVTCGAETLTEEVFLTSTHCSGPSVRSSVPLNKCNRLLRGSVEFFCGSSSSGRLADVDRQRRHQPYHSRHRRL

[7] = Safety index, ratio of compound CC50 to gentian violet CC50 for cytotoxicity against mouse J774 cells; format: cell-based; procedure, shortened: as §2
[8] = Safety index, ratio of compound CC50 to gentian violet CC50 for cytotoxicity against rat H9c2 cells; format: cell-based; procedure, shortened: as §2
[9] = test system: Trypanosoma cruzi; experiment: Potency index, ratio of benznidazole IC50 to compound IC50 for antitrypanosomal activity against bloodstream trypomastigote stage of Trypanosoma cruzi Y infected in monkey LLC-MK2 cells; format: functional; procedure, shortened: as §1
[10] = test system: Trypanosoma cruzi; experiment: Antitrypanosomal activity against bloodstream trypomastigote stage of Trypanosoma cruzi Y assessed as induction of mitochondrial membrane potential loss at 0.4 to 0.8 uM measured after 24 hrs by Rho-123 staining based FACS analysis; format: functional, organism-based
Procedure, shortened: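 Trypomastigotes (1 x 10^7/mL) from LLC-MK2 culture supernatants, exposed 24 h at 37°C in DMEM with FBS; washed in PBS, stained 15 min with 5 µg/mL Rhodamine 123, washed, analysed immediately by flow cytometry; 10,000 events gated on trypomastigote region.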

[11] = test system: Trypanosoma cruzi; experiment: Induction of apoptosis in bloodstream trypomastigote stage of Trypanosoma cruzi Y assessed as viable cells at 0.4 uM measured after 24 hrs by Annexin V-FITC/propidium iodide staining based flow cytometry (reference value: 89.73%); format: functional
[12] = test system: Trypanosoma cruzi; experiment: Induction of apoptosis in bloodstream trypomastigote stage of Trypanosoma cruzi Y assessed as early apoptotic cells at 0.4 uM measured after 24 hrs by Annexin V-FITC/propidium iodide staining based flow cytometry (reference value: 8.25%); format: functional
[13] = test system: Trypanosoma cruzi; experiment: Induction of apoptosis in bloodstream trypomastigote stage of Trypanosoma cruzi Y assessed as late apoptotic cells at 0.4 uM measured after 24 hrs by Annexin V-FITC/propidium iodide staining based flow cytometry (reference value: 1.51%); format: functional
[14] = test system: Trypanosoma cruzi; experiment: Induction of apoptosis in bloodstream trypomastigote stage of Trypanosoma cruzi Y assessed as necrotic cells at 0.4 uM measured after 24 hrs by Annexin V-FITC/propidium iodide staining based flow cytometry (reference value: 0.5%); format: functional
[15] = test system: Trypanosoma cruzi; experiment: Antitrypanosomal activity against bloodstream trypomastigote stage of Trypanosoma cruzi Y infected in Balb/c mouse macrophages assessed as reduction in number of infected cells measured after 3 days by hoeschst staining based confocal microscopic method; format: functional, organism-based
Procedure, shortened: (§4)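 BALB/c peritoneal macrophages (5x10^4/well) in DMEM/10% FBS, infected with trypomastigotes (10:1) for 2 h, washed, held 24 h, then treated 72 h (test at 8, 2, 0.5 µM; benznidazole 5 µM control). Formaldehyde-fixed, Hoechst-stained, imaged by confocal high-content microscopy for infected cells and amastigotes per 100 cells; six determinations; ANOVA with Bonferroni.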

[16] = test system: Trypanosoma cruzi; experiment: Antitrypanosomal activity against bloodstream trypomastigote stage of Trypanosoma cruzi Y infected in Balb/c mouse macrophages assessed as reduction in number of intracellular amastigotes measured after 3 days by hoeschst staining based confocal microscopic method; format: functional, organism-based; procedure, shortened: as §4
[17] = test system: Trypanosoma cruzi; experiment: Synergistic antitrypanosomal activity against bloodstream trypomastigote stage of Trypanosoma cruzi Y infected in monkey LLC-MK2 cells measured after 24 hrs in presence of benznidazole; format: functional
Procedure, shortened: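 Doubling dilutions of each drug alone or in fixed-ratio combinations tested on trypomastigotes by the 24 h motility assay; combination index by Chou-Talalay method and isobologram.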

[18] = test system: Trypanosoma cruzi; experiment: (§5) Antitrypanosomal activity against bloodstream trypomastigote stage of Trypanosoma cruzi Y infected in Balb/c mouse assessed as reduction in blood parasitaemia at 25 mg/kg, po qd administered for 5 consecutive days starting from day 5 post infection measured on day 8 post infection relative to control; format: functional; design: scale not given: the % may be the effect or the level left
Procedure, shortened: (§6)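 Female BALB/c mice (18-22 g, 6-8 weeks) infected i.p. with 10^4 Y strain bloodstream trypomastigotes in saline; six per group. From day 5, oral dosing once daily for 5 days; vehicle saline with 20% DMSO. Parasitaemia counted as motile parasites in 5 µL tail-vein blood; reduction = (vehicle mean − treated mean)/vehicle mean × 100. Mortality followed to 30 days post-treatment.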

[19] = test system: Trypanosoma cruzi; experiment: as §5, with “12” for “8”; format: functional; design: scale not given: the % may be the effect or the level left; procedure, shortened: as §6
[20] = test system: Trypanosoma cruzi; experiment: Antitrypanosomal activity against bloodstream trypomastigote stage of Trypanosoma cruzi Y infected in Balb/c mouse assessed as protection against mouse mortality at 25 mg/kg, po qd administered for 5 consecutive days starting from day 5 post infection measured up to 30 days post treatment; format: functional, organism-based; procedure, shortened: as §6
[21] = test system: Mus musculus; experiment: Toxicity in Balb/c mouse infected with Trypanosoma cruzi Y trypomastigotes assessed as behavioral alteration at 25 mg/kg, po qd administered for 5 consecutive days starting from day 5 post infection; format: organism-based; settings: in vivo; procedure, shortened: as §6
[22] = test system: Trypanosoma cruzi; experiment: Antitrypanosomal activity against Trypanosoma cruzi Y trypomastigotes infected in mouse J774 cells measured after […] by contrast phase microscopic method; format: functional, organism-based
[23] = Cytotoxicity against mouse J774 cells; format: cell-based; procedure, shortened: as §2

COc1ccc(-c2csc(N/N=C(\C)c3ccc(Cl)c(Cl)c3)n2)cc1
IC50 [1]: 17.1 µM | CC50 at 72 h [2]: > 50 µM | CC50 at 72 h [3]: > 50 µM | inhibition [4]: 41% | solubility [5]: Soluble

C/C(=N\Nc1nc(-c2ccc(Cl)cc2Cl)cs1)c1ccc(Cl)c(Cl)c1
IC50 [1]: > 50 µM | CC50 at 72 h [2]: > 50 µM | CC50 at 72 h [3]: > 50 µM | inhibition [4]: 35% | solubility [5]: Soluble

C/C(=N\Nc1nc(-c2ccc3ccccc3c2)cs1)c1ccc(Cl)c(Cl)c1
IC50 [1]: > 50 µM | CC50 at 72 h [2]: > 50 µM | CC50 at 72 h [3]: > 50 µM | inhibition [4]: 44% | solubility [5]: Soluble

C/C(=N\Nc1nc(CCl)cs1)c1ccc(Cl)c(Cl)c1
IC50 [1]: > 50 µM | CC50 at 72 h [2]: > 50 µM | CC50 at 72 h [3]: > 50 µM | inhibition [4]: 50% | solubility [5]: Soluble

C/C(=N\N=c1\scc(-c2ccccc2)n1C)c1ccc(Cl)c(Cl)c1
IC50 [1]: > 50 µM | CC50 at 72 h [2]: > 50 µM | CC50 at 72 h [3]: > 50 µM | inhibition [4]: 12% | solubility [5]: Soluble

C/C(=N\Nc1nc(C)cs1)c1ccc(Cl)c(Cl)c1
IC50 [1]: 17.1 µM | CC50 at 72 h [2]: 33.7 µM | CC50 at 72 h [3]: 26.1 µM | inhibition [4]: 97% | IC50 [6]: 0.6 µM | solubility [5]: Soluble

C/C(=N\Nc1nc(-c2ccncc2)cs1)c1ccc(Cl)c(Cl)c1
IC50 [1]: 16.8 µM | CC50 at 72 h [2]: 39.8 µM | CC50 at 72 h [3]: 41.9 µM | inhibition [4]: 32% | solubility [5]: Soluble

C/C(=N\Nc1nc(-c2ccc(Cl)cc2)cs1)c1ccc(Cl)c(Cl)c1
IC50 [1]: > 50 µM | CC50 at 72 h [2]: > 50 µM | CC50 at 72 h [3]: > 50 µM | inhibition [4]: 31% | solubility [5]: Soluble

C/C(=N\N=c1\scc(-c2ccccc2)n1-c1ccccc1)c1ccc(Cl)c(Cl)c1
IC50 [1]: > 50 µM | CC50 at 72 h [2]: > 50 µM | CC50 at 72 h [3]: > 50 µM | inhibition [4]: 31% | solubility [5]: Soluble

C/C(=N\Nc1nc(-c2ccccn2)cs1)c1ccc(Cl)c(Cl)c1
IC50 [1]: 0.37 µM | CC50 at 72 h [2]: 10.1 µM | CC50 at 72 h [3]: 10.2 µM | selectivity ratio [7]: 22 | selectivity ratio [8]: 7 | Ratio IC50 [9]: 28 | inhibition [4]: 17% | Activity [10]: Active | Activity [11]: 74.62% | Activity [12]: 18.05% | Activity [13]: 7.13% | Activity [14]: 0.19% | Activity [15]: Dose-dependent effect | Activity [16]: Dose-dependent effect | CI [17]: 0.37 | Activity [18]: 54.6% | Activity [19]: 64.1% | Activity [20]: Active | Activity [21]: Non-Toxic | solubility [5]: Soluble

C/C(=N\Nc1nc(-c2ccc(-c3ccccc3)cc2)cs1)c1ccc(Cl)c(Cl)c1
IC50 [1]: > 50 µM | CC50 at 72 h [2]: > 50 µM | CC50 at 72 h [3]: > 50 µM | inhibition [4]: 44% | solubility [5]: Soluble

C/C(=N\Nc1nc(-c2ccc([N+](=O)[O-])cc2)cs1)c1ccc(Cl)c(Cl)c1
IC50 [1]: > 50 µM | CC50 at 72 h [2]: > 50 µM | CC50 at 72 h [3]: > 50 µM | solubility [5]: Soluble

C/C(=N\Nc1nc(-c2ccc(Cl)c(Cl)c2)cs1)c1ccc(Cl)c(Cl)c1
IC50 [1]: > 50 µM | CC50 at 72 h [2]: > 50 µM | CC50 at 72 h [3]: > 50 µM | solubility [5]: Soluble

C/C(=N\Nc1nc(-c2cccc([N+](=O)[O-])c2)cs1)c1ccc(Cl)c(Cl)c1
IC50 [1]: > 50 µM | CC50 at 72 h [2]: > 50 µM | CC50 at 72 h [3]: > 50 µM | solubility [5]: Soluble

C/C(=N\Nc1nc(-c2ccc(F)cc2)cs1)c1ccc(Cl)c(Cl)c1
IC50 [1]: > 50 µM | CC50 at 72 h [2]: > 50 µM | CC50 at 72 h [3]: > 50 µM | inhibition [4]: 32% | solubility [5]: Soluble

C/C(=N\Nc1nc(-c2ccc(Br)cc2)cs1)c1ccc(Cl)c(Cl)c1
IC50 [1]: > 50 µM | CC50 at 72 h [2]: > 50 µM | CC50 at 72 h [3]: > 50 µM | inhibition [4]: 43% | solubility [5]: Soluble

C/C(=N\Nc1nc(-c2ccc(Br)cc2)c(C)s1)c1ccc(Cl)c(Cl)c1
IC50 [1]: 19.1 µM | CC50 at 72 h [2]: > 50 µM | CC50 at 72 h [3]: > 50 µM | inhibition [4]: 74% | solubility [5]: Soluble

C/C(=N\Nc1nc(-c2ccccc2)c(C)s1)c1ccc(Cl)c(Cl)c1
IC50 [1]: 17.8 µM | CC50 at 72 h [2]: > 50 µM | CC50 at 72 h [3]: > 50 µM | inhibition [4]: 76% | solubility [5]: Soluble

C/C(=N\Nc1nc(-c2ccc(C)cc2)cs1)c1ccc(Cl)c(Cl)c1
IC50 [1]: 47.7 µM | CC50 at 72 h [2]: > 50 µM | CC50 at 72 h [3]: > 50 µM | inhibition [4]: 75% | solubility [5]: Soluble

C/C(=N\Nc1nc(C)c(C)s1)c1ccc(Cl)c(Cl)c1
IC50 [1]: 10.5 µM | CC50 at 72 h [2]: 41.8 µM | CC50 at 72 h [3]: > 50 µM | inhibition [4]: 84% | IC50 [6]: 9 µM | solubility [5]: Soluble

C/C(=N\Nc1nc(-c2ccc(Cl)c(Cl)c2Cl)cs1)c1ccc(Cl)c(Cl)c1
IC50 [1]: 6 µM | CC50 at 72 h [2]: 21.3 µM | CC50 at 72 h [3]: 17 µM | inhibition [4]: 38% | solubility [5]: Soluble

C/C(=N\N=C(\N)S)c1ccc(Cl)c(Cl)c1
IC50 [22]: 7.1 µM | CC50 [23]: > 100 µM

C/C(=N\Nc1nc(-c2ccccc2)cs1)c1ccc(Cl)c(Cl)c1
IC50 [1]: > 50 µM | CC50 at 72 h [2]: > 50 µM | CC50 at 72 h [3]: > 50 µM | inhibition [4]: 59% | solubility [5]: Soluble

CN(C)c1ccc(C(=C2C=CC(=[N+](C)C)C=C2)c2ccc(N(C)C)cc2)cc1 [GENTIAN VIOLET]
CC50 at 72 h [3]: 1.5 µM
